According to ChEMBL document CHEMBL1156706, “Structure-activity relationships of novel heteroaryl-acrylonitriles as cytotoxic and antibacterial agents” (Eur J Med Chem, 2008):
Values after ≈ are worked out from the molar mass of the structure shown.

What was measured:
[1] = system: RT-4; assay: Cytotoxicity against human RT4 cells after 96 hrs by microtiter assay; format: functional, cell-based; conditions: RT-4, 96 h
Procedure, shortened: (§1)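 DSMZ cell lines in RPMI 1640 with 10% FCS. DMF stocks diluted 1000-fold into medium. Continuous exposure 96 h at 37 °C, 5% CO2. Adherent cells stained with crystal violet. IC50 (50% growth inhibition vs untreated control) obtained by least-squares fitting of dose–response curves, averaging 2–5 independent determinations.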

[2] = system: RT-112; assay: Cytotoxicity against human RT112 cells after 96 hrs by microtiter assay; format: functional, cell-based; conditions: RT-112, 96 h; procedure, shortened: as §1
[3] = system: 5637; assay: Cytotoxicity against human 5637 cells after 96 hrs by microtiter assay; format: functional, cell-based; conditions: Homo sapiens, 5637, 96 h; procedure, shortened: as §1
[4] = Cytotoxicity against human KYSE70 cells after 96 hrs by microtiter assay; format: functional, cell-based; conditions: KYSE-70, 96 h; procedure, shortened: as §1
[5] = system: KYSE-510; assay: Cytotoxicity against human KYSE510 cells after 96 hrs by microtiter assay; format: functional, cell-based; conditions: KYSE-510, 96 h; procedure, shortened: as §1
[6] = Cytotoxicity against human KYSE520 cells after 96 hrs by microtiter assay; format: functional, cell-based; conditions: KYSE-520, 96 h; procedure, shortened: as §1
[7] = system: YAPC; assay: Cytotoxicity against human YAPC cells after 96 hrs by microtiter assay; format: functional, cell-based; procedure, shortened: as §1
[8] = system: DAN-G; assay: Cytotoxicity against human DAN-G cells after 96 hrs by microtiter assay; format: functional, cell-based; procedure, shortened: as §1
[9] = system: SISO; assay: Cytotoxicity against human SISO cells after 96 hrs by microtiter assay; format: functional, cell-based; procedure, shortened: as §1
[10] = Cytotoxicity against human LCLC-103H cells after 96 hrs by microtiter assay; format: functional, cell-based; procedure, shortened: as §1
[11] = system: MCF7; assay: Cytotoxicity against human MCF7 cells after 96 hrs by microtiter assay; format: functional, cell-based; conditions: MCF7, 96 h; procedure, shortened: as §1
[12] = system: A-427; assay: Cytotoxicity against human A427 cells after 96 hrs by microtiter assay; format: functional, cell-based; conditions: A-427, 96 h; procedure, shortened: as §1
[13] = system: Enterococcus hirae; assay: Antibacterial activity against Enterococcus hirae NCTC 10541 after 24 hrs; format: functional, organism-based; conditions: NCTC 10541, 24 h
Procedure, shortened: (§2)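 Overnight culture diluted in Mueller–Hinton broth to 10^5 CFU/ml. Compounds dissolved in DMSO and diluted twofold in broth over 0.24–62.5 […]. Tubes inoculated and incubated 24 h at 37 °C. MIC taken as the lowest concentration with no visible growth. Clear tubes were subcultured onto Mueller–Hinton agar, and MBC was taken as the minimal concentration killing the organisms after 24 h.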

[14] = system: Staphylococcus aureus; assay: Antibacterial activity against Staphylococcus aureus NCTC 4163 after 24 hrs; format: functional, organism-based; conditions: NCTC 4163, 24 h; procedure, shortened: as §2
[15] = system: Staphylococcus epidermidis; assay: Antibacterial activity against Staphylococcus epidermis NCTC 14990 after 24 hrs; format: functional, organism-based; conditions: NCTC 14990, 24 h; procedure, shortened: as §2
[16] = Aqueous solubility in phosphate buffered saline at pH 7.4 after 24 hrs; format: physicochemical
Procedure, shortened: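 Solid added in excess to Dulbecco's PBS, pH 7.4, and stirred in the dark 24 h at room temperature. Suspension filtered through a 0.22 filter. Filtrate absorbance read at each compound's λmax, and dissolved concentration calculated from the extinction coefficient at that wavelength.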

| MIC [13] | MIC [14] | MIC [15] | solubility at 24 h [16] | Compound | IC50 [1] | IC50 [2] | IC50 [3] | IC50 [4] | IC50 [5] | IC50 [6] | IC50 [7] | IC50 [8] | IC50 [9] | IC50 [10] | IC50 [11] | IC50 [12] |
| --- | --- | --- | --- | --- | --- | --- | --- | --- | --- | --- | --- | --- | --- | --- | --- | --- |
| > 215 µM | > 215 µM | 215 µM (≈ 52.9 µg/mL) | – | N#C/C(=C\c1ccccn1)c1nc2ccccc2[nH]1 | 2.68 µM | 4.73 µM | 2.28 µM | 6.82 µM | 3.67 µM | 10.5 µM | 6.58 µM | 3.67 µM | 1.91 µM | 7.42 µM | 8.14 µM | 2.84 µM |
| – | – | – | 28 µM (≈ 6.92 µg/mL) | N#C/C(=C\c1ccccn1)c1nc2cccnc2[nH]1 | 10 µM | 8.18 µM | 3.9 µM | 8.14 µM | 13.9 µM | 7.98 µM | 8.89 µM | 7.97 µM | 5.53 µM | 7.37 µM | 8.28 µM | 5.15 µM |
| – | – | – | – | N#C/C(=C\c1ccsc1)c1nc2ccccc2[nH]1 | 7.82 µM | 13.3 µM | 14.1 µM | 16 µM | 23 µM | 14.6 µM | 28.9 µM | 15.7 µM | 23.8 µM | 3.75 µM | 14.4 µM | 6.39 µM |
| – | – | – | 23 µM (≈ 5.69 µg/mL) | N#C/C(=C\c1ccccn1)c1nc2ccccc2o1 | > 20 µM | – | > 20 µM | – | – | – | – | – | – | > 20 µM | – | – |
| > 210 µM | > 210 µM | > 210 µM | 0.7 µM (≈ 0.208 µg/mL) | N#C/C(=C\c1ccc([N+](=O)[O-])o1)c1nc2ccccc2s1 | 4.3 µM | 1.78 µM | 2.37 µM | 2.38 µM | 5.44 µM | 2 µM | 2.25 µM | 3.84 µM | 2.5 µM | 1.47 µM | 3.33 µM | 1.21 µM |
| – | – | – | – | S=P(N1CC1)(N1CC1)N1CC1 [THIOTEPA] | 18.3 µM | 3.4 µM | 2 µM | 5.4 µM | 4.31 µM | 6.44 µM | 2.66 µM | 1.66 µM | 1.4 µM | 6.97 µM | 3.23 µM | 1.58 µM |
| – | – | – | – | COc1ccc(/C=C(\C#N)c2nc3ccccc3[nH]2)s1 | 21.2 µM | 14.7 µM | 31.9 µM | 12.2 µM | 12 µM | 20.5 µM | > 40 µM | 13.8 µM | 36.8 µM | 5.24 µM | 13.2 µM | 7.19 µM |
| – | – | – | 2 µM (≈ 0.527 µg/mL) | N#C/C(=C\c1ccccn1)c1nc2ccccc2s1 | 9.69 µM | 8.19 µM | 6.65 µM | 7.28 µM | 13 µM | 9.18 µM | 8.27 µM | 6.47 µM | 5.69 µM | 7.8 µM | 4.34 µM | 6.05 µM |
| – | – | – | – | O=C1CN(/N=C/c2ccc([N+](=O)[O-])o2)C(=O)N1 [NITROFURANTOIN] | 7 µM | – | 21.3 µM | 22.8 µM | 29 µM | – | – | 6.74 µM | 7.27 µM | 2.34 µM | 4.44 µM | 1.86 µM |
| – | – | – | – | N#C/C(=C\c1ccncc1)c1nc2ccccc2[nH]1 | 40.1 µM | 30.7 µM | 31.2 µM | 37.1 µM | > 40 µM | > 40 µM | > 40 µM | > 40 µM | > 40 µM | 19.7 µM | > 40 µM | 26.2 µM |
| – | – | – | – | N#C/C(=C\c1cccnc1)c1nc2ccccc2[nH]1 | 3.47 µM | 3.5 µM | 1.79 µM | 4.25 µM | 3.92 µM | 5.13 µM | 4.92 µM | 3.27 µM | 3.02 µM | 1.97 µM | 3.15 µM | 3.29 µM |
